Compound activity from PubChem BioAssay.
Sampled rows, rich in hits. Any-hit rate of the full collection: about 1.5%.
TRAIL sens C8: viability loss with TRAIL in NB7+C8 cells, primary screen, TRAIL sensitizer project, cell-based, ATPlite luminescence. 360,000 compounds, 1% hits. inhibition (viability loss, TRAIL sensitization), % at 10 µM;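 active = compounds causing at least 50% loss of cell viability in the single-dose screen, relative to plate controls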
FLuc inh counter: firefly luciferase enzyme inhibitors, primary screen, artefact control for luciferase-based inhibitor screens, biochemical, luminescence, ATPLite. inhibition, % at 10 µM. AID 1006, 2008. 10 min. 200,000 compounds, 1.5% hits. Luciferin 4-monooxygenase (Photinus pyralis), P08659;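 active = inhibition above about 50% when tested at 10 µM, limit read from the data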
Target sequence (P08659 whole entry, looked up): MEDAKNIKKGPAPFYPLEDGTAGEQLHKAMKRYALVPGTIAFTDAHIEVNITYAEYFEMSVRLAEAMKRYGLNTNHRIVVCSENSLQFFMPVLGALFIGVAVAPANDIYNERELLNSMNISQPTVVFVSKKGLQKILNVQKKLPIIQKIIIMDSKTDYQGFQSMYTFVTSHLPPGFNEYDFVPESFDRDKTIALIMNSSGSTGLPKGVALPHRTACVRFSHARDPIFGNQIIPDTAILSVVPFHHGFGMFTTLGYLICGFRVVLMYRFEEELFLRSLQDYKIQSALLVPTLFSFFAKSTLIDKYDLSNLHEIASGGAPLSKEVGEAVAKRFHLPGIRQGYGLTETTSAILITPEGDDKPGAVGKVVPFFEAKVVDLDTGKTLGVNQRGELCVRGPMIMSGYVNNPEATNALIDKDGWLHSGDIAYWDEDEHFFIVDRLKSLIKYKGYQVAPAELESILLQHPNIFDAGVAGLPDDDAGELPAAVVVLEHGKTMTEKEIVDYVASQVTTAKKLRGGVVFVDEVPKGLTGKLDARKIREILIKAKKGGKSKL
FLuc stim CS: FLuc activators, initial screening, artefact control for FLuc-dependent activation tests, biochemical, ATPlite luminescence; ATPlite luciferase biochemical, 10 min; 0 = ATP-free wells, 1 = DMSO control; activation factor at 10 µM; 200,000 tested, under 10 active;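 active = luciferase activation factor, scaled between plate controls, of at least 2 with compound at 10 µM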
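Assay system – cell-free luciferase reagent · Medium – PBS-based ATP solution · Dosing – test compounds dosed from 2 mM stocks in 100% DMSO · Timing – 10 min, room temperature · Technique – light output (luminescence) · Measure – luminescence gain marking luciferase activators · Controls – No-ATP low control, compound-free enzyme-plus-ATP high control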
PPC-1+TRAIL kill: compounds killing PPC-1 cancer cells with TRAIL present, primary screen, TRAIL potentiator project, ATPLite luminescence, uHTS. PPC-1 cells + TRAIL, ATPLite viability luminescence. cell killing (% activity), % at 4 µM or 5 µM. 220,000 compounds, 0.41% hits;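 active = cell killing above 50% in the first pass at 4 µM, then a duplicate retest at 5 µM averaging 50% or more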;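 also: plate controls were cells with TRAIL plus DMSO for no effect and medium-only wells lacking cells for full effect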
* = called active by the depositor; . = not tested or not shown.

SMILES	TRAIL sens C8	FLuc inh counter	FLuc stim CS	PPC-1+TRAIL kill
Nc1nc(-c2cccnc2)nc2sc3c(c12)CCCC3	60.1*	84.9*	0.2	48.7
Cc1cc(C)c2c(N)c(S(=O)(=O)Cc3ccccc3)sc2n1	12.8	-0.4	1	15.2
COc1ccc2c(c1)nc(N)n2Cc1ccccc1	0.6	-3.8	1	7.6
CS(=O)(=O)c1ccc2nc(NC(=O)CCN3C(=O)c4ccccc4C3=O)sc2c1	-5.9	-1.9	1	25.8
Cc1ccc(-c2nc3cc(C)ccc3o2)cc1	53.8*	92.2*	0.1	31.3
CCOc1ccc(-c2cn3ccccc3n2)cc1[N+](=O)[O-]	52.2*	77.7*	0.2	39.9
CC(=O)N1CCN(C2=Nc3cccc4cccc2c34)CC1	9.1	-1.7	1	44.5
CCn1ccc(C(=O)Oc2ccc(Cl)cc2)n1	-1.3	53.5*	0.5	-2.5
O=C(N/N=C/c1cc([N+](=O)[O-])ccc1O)c1ccc(COc2ccc3c(c2)CCC3)o1	52.2*	.	.	.
CCCCC[C@@H](C)N1C[C@H](COCc2ccccc2)Oc2cc(N3CC[C@H](N(C)C)C3)ccc2S1(=O)=O	69.1*	.	.	.
Cn1nccc1C(=O)Nc1cc(Cl)ccc1Cl	-16.3	.	.	.
CCOC(=O)c1cnc2c(-c3ccc(Cl)cc3)cnn2c1C	51.2*	57.2*	0.4	.
O=C(Nc1cccc(S(=O)(=O)C(F)F)c1)c1ccc(S(=O)(=O)N2CCCC2)cc1	-6.4	-3.1	1	-10.6
O=C1CCNc2ccc(-c3ccccc3)cc21	-23.8	3.8	1	6.1
CCN(CC)c1ccc(NC(=O)Nc2ccc(C(C)=O)cc2)cc1	5.2	-2.5	1	-4.1
O=C(N/N=C/c1ccc(Br)s1)c1ccccn1	51.6*	66.4*	0.3	33.6
CN(Cc1ccc(F)cc1)S(=O)(=O)c1nnc(NC(=O)c2ccccc2Br)s1	11.2	.	.	.
Cc1nnc(SCC(=O)NNC(=O)COc2ccc(Cl)cc2)s1	-16.8	-2.2	1	13.0
O=C1c2ccccc2C(Nc2cccnc2)N1Cc1ccc2c(c1)OCO2 (centres undefined)	1.2	-9.8	1.1	64.7*
O=C(Nc1ccc(N2CCOCC2)cc1)c1ccc(Cl)cc1N1CCCC1=O	-4.3	.	.	.
CN(C)c1ccc(N=Nc2ccccc2C(=O)OCC(=O)N(C)C2CCCCC2)cc1	5.0	68.5*	0.3	27.4
CCOc1ccc(S(=O)(=O)N(C)c2ccc(OCC(=O)Nc3nccs3)cc2)cc1	0.9	-0.3	1	12.6
COc1ccc(NC(=O)c2ccccn2)cc1	73.8*	90.1*	0.1	76.3*
C(=N\Nc1nc2ccccc2[nH]1)/c1ccncc1	8.5	26.9	0.7	33.3
O=C(Nc1ccc2c(c1)OCCO2)c1ccc(Cl)cc1Cl	72.2*	.	.	.
SMILES	TRAIL sens C8	FLuc inh counter	FLuc stim CS	PPC-1+TRAIL kill
C#CCOCCOCCOCCNc1nc(OC)nc(N2CCN(C(=O)[C@H](CCC(=O)O)n3cc(C(N)CO)nn3)CC2)n1 (some centres undefined)	-12.7	.	.	.
O=C(/C=C/c1ccccc1)C1C(=O)c2ccccc2C1=O	87.3*	95.4*	0	37.1
CC(C)C[C@H](NC(=O)OC(C)(C)C)C(=O)N[C@@H](CO)[C@H](O)[C@@H]1C[C@@H]1C(=O)NC1CC1	-2.6	.	.	.
CCC(=O)OCOc1ccc(/C=C2/CCC(CN(C)C)C2=O)cc1 (centres undefined)	72.2*	.	.	.
Cc1cc(/C=N/NC(=O)c2cccs2)c(C)n1-c1cnccn1	14.8	54.9*	0.5	17.9
Cc1ccc(C(=O)Nc2ncc(Cc3ccccc3)s2)o1	57.2*	79.6*	0.2	32.5
Cc1ccc(S(=O)(=O)c2nc(-c3ccccc3Cl)oc2N(C)C)cc1	29.4	.	.	.
COc1ccc(C(=O)O/N=C(\N)c2ccc(Br)cc2)cc1	69.9*	.	.	.
COCn1c(COc2ccc3ccccc3c2)nc2ccccc21	39.5	59.8*	0.4	23.9
Cc1ccc(/C=N/c2sc3c(c2C#N)CCCCC3)o1	-0.6	91.5*	0.1	-19.3
Cn1cc([N+](=O)[O-])c(C(=O)Nc2ccc(C(=O)N3CCCCC3)cc2)n1	14.4	-3.2	1	-0.8
COc1cc2c(C(=O)N3CCN(C4CCCCC4)CC3)cn(CC(C)C)c(=O)c2cc1OC	.	-6.5	1.1	14.8
COC(=O)c1ccc(NC(=O)c2ccc3c(c2)OCO3)cc1	8.3	13.3	0.9	-1.9
Cc1nnsc1C(=O)N/N=C/c1ccc2ccccc2c1O	17.2	-5.0	1.1	59.7*
CCC(c1nc2ccccc2[nH]1)n1c(-c2ccc3ccccc3c2)nc2ccccc21 (centres undefined)	-1.5	.	.	.
CN(C)CCCn1cnc2c(c1=N)C(c1ccccc1)c1ccc3ccccc3c1O2 (centres undefined)	70.5*	.	.	.
O=C(Nc1c(Cl)cc2c(c1Cl)Cc1cc([N+](=O)[O-])ccc1-2)C(Cl)Cl	86.1*	.	.	.
C/C(=N\NC(=O)c1cc(C)[nH]n1)c1cccs1	18.3	55.9*	0.4	6.8
COc1ccc(/C=N/Nc2nnc(-c3ncc[nH]3)c3ccccc23)cc1	23.6	71.8*	0.3	43.9
COc1ccc(-c2cc3ccc(OCC(=O)NCC4CCC(C(=O)O)CC4)cc3oc2=O)cc1 (centres undefined)	58.9*	.	.	.
O=C(N/N=C/c1ccc(-c2cccc(C(F)(F)F)c2)o1)c1cccc(F)c1	72.9*	-3.0	1	-12.4
CCCn1c(C)cc(C(=O)COC(=O)c2ccc[nH]c2=O)c1C	54.2*	65.3*	0.3	14.6
O=C(c1ccccc1)c1cc(Cl)ccc1N1C(=O)C=CC1=O	1.6	57.7*	0.4	22.8
CNc1cc([N+](=O)[O-])ccc1N/C=C/C(=O)c1cccs1	-1.3	-3.7	1	5.5
Clc1ccc(/C=N/Nc2nnc(Cl)c3ccccc23)cc1	27.2	42.0	0.6	21.8
CC(=O)Nc1coc2ccc(Br)cc12	-4.0	-7.7	1.1	-3.6
Cc1ccc(-c2nn3c(C)nnc3s2)cc1NC(=O)c1ccc(-c2ccc(Cl)cc2Cl)o1	60.1*	4.2	1	-15.1
Cc1ccc2nc(NC(=O)CCCC(=O)O)sc2c1	26.9	66.4*	0.3	6.3
Cc1ccc(C)c2[nH]c(=O)c(CCNC(=O)c3ccc(S(=O)(=O)N4CCOCC4)cc3)cc12	-14.6	.	.	.
Cc1ccccc1OCC(=O)Nc1ccc(C(=O)Nc2ccccc2C(=O)O)cc1	-3.1	.	.	.
